FGF22 binding – binders of human FGF22 protein, primary screen, FGF22 synaptogenesis inhibitor project, biophysical, thermal shift, single point; Fibroblast growth factor 22 (Homo sapiens), Q9HCT0; recombinant FGF22 thermal shift, SYPRO orange fluorescence; percent of sucrose octasulfate shift, DMSO zero; activity (Tm shift, normalised), % at 9.99 µM; 1.5% of 340,000 active; AID 651658, 2012;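 active means mean Tm shift, scaled 0 neutral to 100 positive control, at about 1.3% or above, every replicate too, limit read from the data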
Rtt109 HAT inh – inhibitors of C. albicans Rtt109/Vps75 HAT, primary screen, biochemical, ThioGlo CoA-SH fluorescence, plate reader; inhibition, % at 34.9 µM; 0.16% of 330,000 active; Histone acetyltransferase RTT109 (Candida albicans (strain SC5314 / ATCC MYA-2876)), …; AID 540336, 2011; purified Rtt109/Vps75, 4 h;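 active means inhibition of at least 50% in every replicate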
Efflux pump mplx – inhibitors of Candida efflux pumps in yeast, primary screen, S. cerevisiae, Nile Red, multiplex. 0.44% of 330,000 active. S. cerevisiae Candida pump triplex. AID 485275, 2010. inhibition, % at 10 µM;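 active means plate passing quality check with inhibition over a set limit, or well fluorescence over plate mean plus 4 SD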;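 further: Nile Red retained in pooled yeast measured as flow cytometry median fluorescence; higher means more Nile Red kept so more efflux inhibition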
ASAP1 GAP inh – inhibitors of human ASAP1 ArfGAP activity, primary screen, biochemical, fluorescence polarization; ASAP1-stimulated ARF1 GTP hydrolysis, GDP FP detection; Arf-GAP with SH3 domain, ANK repeat and PH domain-containing protein 1 (Homo sapiens), …; 0.19% of 360,000 active; inhibition, % at 16.5 µM; AID 624377, 2012; in the data active means inhibition above about 25%
Target sequence (Q9ULH1 325-724 limits assumed): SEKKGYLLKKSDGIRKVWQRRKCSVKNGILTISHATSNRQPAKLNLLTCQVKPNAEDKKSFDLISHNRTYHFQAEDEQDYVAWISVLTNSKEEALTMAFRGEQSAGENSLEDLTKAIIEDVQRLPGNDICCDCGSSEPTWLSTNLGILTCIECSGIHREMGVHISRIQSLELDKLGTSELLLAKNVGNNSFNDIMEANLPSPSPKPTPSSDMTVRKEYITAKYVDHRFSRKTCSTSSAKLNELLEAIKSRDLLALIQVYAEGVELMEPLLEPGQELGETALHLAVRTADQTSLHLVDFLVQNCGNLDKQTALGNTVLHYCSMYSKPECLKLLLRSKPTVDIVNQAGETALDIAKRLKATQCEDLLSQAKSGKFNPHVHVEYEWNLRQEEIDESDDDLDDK
ARFGAP1 inh – inhibitors of rat ARFGAP1 GAP activity, primary screen, biochemical, fluorescence polarization, GDP tracer | ADP-ribosylation factor GTPase-activating protein 1 (Rattus norvegicus), Q62848 | Arfgap1-stimulated ARF1 GTP hydrolysis, GDP FP detection | inhibition, % at 16.5 µM | 0.26% of 360,000 active | AID 651572, 2012;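 active means inhibition above a per-plate limit, mean inhibition of low control wells plus 3 SD, cut at about 25% in these data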
Target sequence (Q62848 1-136 limits assumed): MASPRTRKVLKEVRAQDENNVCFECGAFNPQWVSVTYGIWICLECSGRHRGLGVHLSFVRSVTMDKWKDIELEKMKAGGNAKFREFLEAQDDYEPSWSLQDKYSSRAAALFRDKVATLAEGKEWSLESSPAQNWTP
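Assay system: Rat Arfgap1 GAP domain (His6, aa 1-136), purified enzyme | Buffer or medium: HEPES 25 mM pH 7.5, NaCl 150 mM, MgCl2, DTT | Schedule: GTP hydrolysis reaction 2 h at 25 °C | Signal: FP of antibody-bound GDP Alexa 633 tracer, ex 620/em 688 nm | Measure: Percent inhibition of Arfgap1-stimulated GTP hydrolysis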
Cmpd fluor yeast – flagged as fluorescent in efflux inhibitor counter-screen. shares compounds with Efflux pump mplx. S. cerevisiae AD/pABC3, compound fluorescence, flow cytometry. fluorescence ratio to DMSO, % at 10 µM. 4% of 1,700 active;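 active means fluorescence ratio to DMSO above its plate's cutoff, the plate mean ratio plus 5 SD, cut at about 210% in these data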;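 further: unstained yeast with no Nile Red so the signal is compound autofluorescence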
Mdr1 pump inh – inhibitors of Candida albicans Mdr1 efflux, confirmation, flow cytometry, singleplex, Cherry Pick1 set | shares compounds with Efflux pump mplx | S. cerevisiae AD/CaMDR1, Nile Red efflux | inhibition, % at 10 µM | 1% of 1,700 active; in the data active means inhibition above about 26%;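 further: higher means more Nile Red retained so more efflux inhibition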
CaCdr2 efflux inh – inhibitors of Candida albicans Cdr2 efflux pump, confirmation, S. cerevisiae AD/CaCDR2, flow cytometry, cherry pick 1, singleplex; shares compounds with Efflux pump mplx; Nile Red retention; Nile Red retention ratio vs DMSO, % at 10 µM; 4% of 1,700 active; in the data active means Nile Red retention ratio vs DMSO above about 190%;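 further: higher ratio means more blocking of Cdr2 efflux of the dye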
Cdr1 pump inh – inhibitors of Candida albicans Cdr1 efflux pump, confirmation, S. cerevisiae AD/CaCDR1, flow cytometry, cherry pick 1, singleplex | shares compounds with Efflux pump mplx | Nile Red efflux | inhibition, % at 10 µM | 1% of 1,700 active | AID 588522, 2011;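 active means inhibition above the screen-wide mean plus twice its standard deviation, cut at about 32% in these data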
Large screens that a line does not name were inactive (follow-up assays come after a bar, where shown). An excerpt weighted towards active compounds, which were near 1.9% of everything screened.

C[C@@H]1CN([C@@H](C)CO)C(=O)c2cc(NS(C)(=O)=O)ccc2O[C@@H](C)CCCCO[C@H]1CN(C)C(=O)C1CCCCC1	none (no result: Rtt109 HAT inh, Efflux pump mplx, ASAP1 GAP inh, ARFGAP1 inh)
COc1ccccc1-c1sc2ccccc2c1-c1ccc(OCCN2CCCCC2)cc1	Efflux pump mplx 40 (no result: FGF22 binding, ASAP1 GAP inh, ARFGAP1 inh) | Cmpd fluor yeast inactive | Mdr1 pump inh inactive | CaCdr2 efflux inh inactive | Cdr1 pump inh inactive
CSc1cc(N2CCOCC2)nc(-c2ccccc2Cl)n1	none | Cmpd fluor yeast inactive | Mdr1 pump inh inactive | CaCdr2 efflux inh inactive | Cdr1 pump inh inactive
Cc1ccc(S(=O)(=O)N(C)C[C@@H]2OCCCC[C@@H](C)Oc3ccc(NC(=O)Nc4ccc(C(F)(F)F)cc4)cc3C(=O)N([C@@H](C)CO)C[C@H]2C)cc1	none (no result: Rtt109 HAT inh, Efflux pump mplx, ASAP1 GAP inh, ARFGAP1 inh)
Cc1noc(C)c1S(=O)(=O)N1CCCCC1c1cc(C(=O)Nc2cccc3c2CCCC3)no1 (stereo unspecified)	none (no result: Rtt109 HAT inh, Efflux pump mplx)
O=C(N/N=C/c1cccc(F)c1)c1c(O)c2c([nH]c1=O)CCCC2	Efflux pump mplx 8.9 (no result: FGF22 binding) | Cmpd fluor yeast inactive | Mdr1 pump inh inactive | CaCdr2 efflux inh inactive | Cdr1 pump inh inactive
C[C@@H]1CN([C@@H](C)CO)C(=O)c2cccc(NC(=O)c3ccncc3)c2O[C@@H]1CN(C)S(=O)(=O)c1cn(C)cn1	none (no result: Rtt109 HAT inh, Efflux pump mplx, ASAP1 GAP inh, ARFGAP1 inh)
COc1ccc(CCC(C)Nc2cccc(F)c2)cc1 (stereo unspecified)	none (no result: FGF22 binding)
Cc1ccc(S(=O)(=O)N2C[C@H]3C(=O)C[C@@H](c4ccccc4)N(S(=O)(=O)c4ccc(C)cc4)[C@H]3C[C@H]2c2cccc3ccccc23)cc1	none (no result: Rtt109 HAT inh, Efflux pump mplx)
CCOC(=O)c1cnc2ccc(OCC)cc2c1N1CCN(c2ccccc2)CC1	none (no result: FGF22 binding)
COc1ccc(NC(=O)COc2nsnc2N2CCCCC2)cc1	Efflux pump mplx 9.0 (no result: FGF22 binding) | Cmpd fluor yeast inactive | Mdr1 pump inh inactive | CaCdr2 efflux inh inactive | Cdr1 pump inh inactive
COc1ccc2c(c1)CC/C(=C/c1ccco1)C2=O	Efflux pump mplx 20 | Cmpd fluor yeast inactive | Mdr1 pump inh inactive | CaCdr2 efflux inh inactive | Cdr1 pump inh inactive
CCOc1ccc(/C=c2\sc3nc(-c4ccco4)nn3c2=O)cc1OCC	none (no result: FGF22 binding) | Cmpd fluor yeast inactive | Mdr1 pump inh inactive | CaCdr2 efflux inh inactive | Cdr1 pump inh inactive
Cc1cc(C)c2c(=O)n(CC(=O)N3CCC(N4CCCCC4)CC3)sc2n1	Rtt109 HAT inh inconclusive
O=C(NNC(=O)c1cc2cc3ccccc3nc2s1)c1ccc(F)cc1	none (no result: FGF22 binding)
CC(=O)Nc1ccc(-c2csc(NC(=O)C3CCN(S(=O)(=O)c4cccs4)CC3)n2)cc1	none (no result: FGF22 binding)
CCOC(=O)C1=C(C)Nc2sc(C(=O)c3ccc(OC)cc3)c(N)c2C1c1ccc(C(=O)OC)cc1 (stereo unspecified)	Efflux pump mplx 11 | Cmpd fluor yeast inactive | Mdr1 pump inh inactive | CaCdr2 efflux inh inactive | Cdr1 pump inh inactive
Cc1nnc(NC(=O)c2sc3nc(-c4cccs4)cc(C(F)(F)F)c3c2N)s1	Efflux pump mplx 1.3 | Cmpd fluor yeast inactive | Mdr1 pump inh inactive | CaCdr2 efflux inh inactive | Cdr1 pump inh inactive
Cc1ccc(N2NC(=O)/C(=C/c3ccc(-c4ccc(Cl)c(C(=O)O)c4)o3)C2=O)cc1	none (no result: Rtt109 HAT inh)
